The list is not random: actives were taken first. Their share in the collection is about 4.8%.
CSC inhib: cancer stem cell inhibition. cancer stem cell-like cells viability, luminescence. 300,000 compounds, 1.1% hits. inhibition, % at 7.5 µM; in the data active means inhibition above about 75%; tested in HMLE shEcad cells
UPR XBP1 act: adaptive UPR (XBP1) activation. CHO-XBP1 luciferase reporter, IRE1-XBP1 UPR activation, luminescence; percent of tunicamycin response, DMSO as zero. activation, % at 20 µM. 330,000 compounds, 0.33% hits;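 active means versus positive control, 20 µM dose yields 30% or more activation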
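Material: CHO cell line with stable XBP1 luciferase reporter; buffer or medium: F12 medium containing 10% fetal bovine serum; compound: single point, 20 µM final compound, 1% DMSO; incubation: 6 h treatment, 37 °C; measured by: glow luminescence from Steady-Glo reagent; evaluation: activation, % of tunicamycin; control set: tunicamycin high, DMSO low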
SKKanGAS inh: blocks kanamycin growth of S. pyogenes SKKanGAS strain. 300,000 compounds, 1.3% hits. AID 1662. BacTiter-Glo, 6 h. inhibition, % at 7.5 µM;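 active means mean replicate score, as percent of positive control median, at least 50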;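 further: strain carries kanamycin resistance gene driven by streptokinase promoter and grows in 40 µg/ml kanamycin; loss of luminescence reflects streptokinase promoter inhibition or plain growth inhibition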
Beta cell apopt: beta cell apoptosis inhibition; INS-1E cytokine-induced death, ATP luminescence, 48 h; percent of positive-control rescue, neutral wells zero; protection from apoptosis, % (no concentration beside the values); 300,000 compounds, 0.8% hits;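 active means Every replicate reaches about 75%, or at least half do and their mean reaches it too, limit read from the data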;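 further: higher means more ATP so stronger rescue from cytokine killing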
Mdm2-MdmX inh: human Mdm2/MdmX binding inhibition; inhibition, % at 8 µM; AID 485346; 330,000 compounds, 3% hits; O15151+Q00987; SaOS-2 split-luciferase Mdm2/MdmX complementation, luminescence;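 active means inhibition of at least 50% at 8 µM in the primary screen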
Target sequence (O15151 whole entry, looked up): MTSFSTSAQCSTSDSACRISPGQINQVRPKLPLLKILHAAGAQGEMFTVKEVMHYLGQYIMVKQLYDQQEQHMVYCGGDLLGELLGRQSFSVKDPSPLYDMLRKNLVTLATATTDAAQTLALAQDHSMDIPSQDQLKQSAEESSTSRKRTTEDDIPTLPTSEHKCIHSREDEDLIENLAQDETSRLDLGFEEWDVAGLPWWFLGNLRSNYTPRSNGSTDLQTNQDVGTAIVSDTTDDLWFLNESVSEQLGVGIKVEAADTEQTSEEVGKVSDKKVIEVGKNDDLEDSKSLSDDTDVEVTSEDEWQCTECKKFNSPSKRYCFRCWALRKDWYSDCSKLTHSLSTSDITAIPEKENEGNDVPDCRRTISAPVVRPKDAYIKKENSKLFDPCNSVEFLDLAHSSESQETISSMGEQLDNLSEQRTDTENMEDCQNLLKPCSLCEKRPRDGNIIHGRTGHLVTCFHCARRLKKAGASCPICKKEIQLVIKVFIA
Target sequence (Q00987 whole entry, looked up): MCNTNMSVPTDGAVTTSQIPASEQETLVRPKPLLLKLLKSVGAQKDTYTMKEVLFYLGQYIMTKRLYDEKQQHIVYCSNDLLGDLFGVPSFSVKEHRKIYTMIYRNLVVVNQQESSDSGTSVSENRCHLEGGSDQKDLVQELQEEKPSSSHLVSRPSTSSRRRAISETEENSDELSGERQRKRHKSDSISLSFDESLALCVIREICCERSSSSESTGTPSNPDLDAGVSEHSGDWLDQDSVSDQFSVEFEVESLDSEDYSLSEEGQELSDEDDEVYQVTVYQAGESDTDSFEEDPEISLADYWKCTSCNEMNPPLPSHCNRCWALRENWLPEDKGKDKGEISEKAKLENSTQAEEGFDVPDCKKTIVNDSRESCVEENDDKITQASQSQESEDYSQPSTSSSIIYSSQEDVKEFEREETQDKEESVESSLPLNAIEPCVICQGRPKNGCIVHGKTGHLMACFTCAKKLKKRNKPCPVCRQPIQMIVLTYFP
UPR CHOP act: activators of apoptotic arm of unfolded protein response (CHOP) | CHO-CHOP luciferase reporter, UPR activation, luminescence; percent of tunicamycin response over DMSO baseline | activation, % at 10 µM | 330,000 compounds, 0.34% hits;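 active means at 10 µM dose, activation of 40% or more, normalized to positive control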
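Test system: CHO-CHOP cells, stable luciferase reporter of PERK-eIF2a-CHOP signalling | Quantity: 500 CHO-CHOP cells per well | Buffer or medium: F12 plus 10% serum | Compound dosing: 10 µM single point, 0.5% DMSO | Schedule: 6 h compound treatment, 37 °C | Signal: Luciferase luminescence | Control set: Tunicamycin high control, DMSO low control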
Mdm2-MdmX conf: confirmation of human Mdm2/MdmX interaction inhibitors. shares compounds with Mdm2-MdmX inh. Mdm2-MdmX binding, luminescent assay. inhibition, % at 8 µM. 10,000 compounds, 55% hits; in the data active means inhibition above about 40%
FLuc counter: inhibits full-length luciferase, flagging false Mdm2/MdmX hits; shares compounds with Mdm2-MdmX inh; SaOS-2 full-length luciferase counterscreen, luminescence; inhibition, % at 8 µM; 6,200 compounds, 77% hits; AID 504607;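 active means mean inhibition at 8 µM reaching about 37%, which flags the compound as non-specific, limit read from the data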;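 further: p53-null SaOS-2 cells with luciferase driven by a doxycycline-inducible promoter; compound on cells about two nights before reading with doxycycline added after day one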
Large screens that a line does not name were inactive (follow-up assays come after a bar, where shown); ! = a repeat was not active.

CCOC(=O)c1ccc(NS(=O)(=O)c2c(C)nc3sccn3c2=O)cc1	none
CCCCn1c(=O)[nH]c(=O)c2c1nc(-c1ccc(-c3ccc(F)cc3)o1)n2C	Mdm2-MdmX inh 73.9 | Mdm2-MdmX conf inactive
O=C(/C=C/c1ccc2c(c1)OCO2)Nc1nc2ccc(F)cc2s1	Mdm2-MdmX inh 73 | Mdm2-MdmX conf inactive
CCCCCc1cc(=O)oc2c(C(CCN3CCCC(C)C3)c3ccc4c(c3)OCO4)c(OC)cc(OC)c12 (stereo not drawn)	CSC inhib 108, Mdm2-MdmX inh 79 | Mdm2-MdmX conf inactive | FLuc counter 66
O=C(COc1ccc(Cl)cc1)NCCNC(=O)c1ccccn1	none (no result: CSC inhib)
CCCn1c(=N)c(C(=O)NCc2ccc3c(c2)OCO3)cc2c(=O)n3cccc(C)c3nc21	Mdm2-MdmX inh 70 | Mdm2-MdmX conf inactive
O=c1c2ccccc2nc(/C=C/c2cc(Br)ccc2O)n1CCCO	Mdm2-MdmX inh 89 | Mdm2-MdmX conf 74 | FLuc counter inactive
O=C(NC1CCC(O)CC1)c1cccc2cccnc12 (stereo not drawn)	none
CC(C)NC(=O)CN1C(=O)c2ccccc2S1(=O)=O	none
CCc1nn(CC(=O)NCCCN2CCOCC2)c(=O)c2cc3cc(F)ccc3n12	none
CCN(CC)CCn1c(SCC(=O)NCc2ccccc2)nc2c(sc3ccccc32)c1=O	Mdm2-MdmX inh 75 | Mdm2-MdmX conf inactive
CN(CC(=O)Nc1cccc(F)c1)C(=O)c1ccc(COc2ccccc2)o1	none (no result: CSC inhib)
COc1cc2c(cc1OC)C(c1ccccc1)N(C(=O)C(C)(C)C)CC2 (stereo not drawn)	none (no result: CSC inhib, Beta cell apopt)
CCN1CCN(c2nc3sc4c(c3c(=O)n2-c2ccc(OC)cc2)CCCCC4)CC1	none
CCn1cc(C(=O)O)c(=O)c2cc(F)c(N3CCN(S(=O)(=O)c4ccc(Br)cc4)CC3)cc21	none
COc1ccc(-c2csc(NC(=O)CCCc3nc4ccccc4c(=O)[nH]3)n2)cc1OC	none
Cc1ccc(C(=O)Nc2nc(-c3ccccn3)cs2)cc1S(=O)(=O)N1CCOCC1	Beta cell apopt 90, Mdm2-MdmX inh 89 (no result: CSC inhib, SKKanGAS inh) | Mdm2-MdmX conf 81 | FLuc counter inactive
Cc1ccc(NC(=O)CN(C)C(=O)/C=C/c2ccc3c(c2)OCO3)cc1	none (no result: CSC inhib, SKKanGAS inh)
COc1ccc(C(C)NC(=O)Cc2cccs2)cc1 (stereo not drawn)	none
CCOc1ccc(N(CC(=O)NCCSCc2ccccc2)S(C)(=O)=O)cc1	none
COc1ccc(C(C(=O)NC2CCCC2)N(C(=O)c2snc(-c3ccc(F)cc3)c2N)c2ccc(F)cc2)cc1 (stereo not drawn)	Mdm2-MdmX inh 56.5 | Mdm2-MdmX conf inactive
O=C(CNC(=O)c1ccccc1Br)N/N=C/c1ccccc1O	none (no result: CSC inhib)
CC1CN(C(=O)CCC(=O)NCc2ccccn2)c2ccccc2O1 (stereo not drawn)	none
CCCc1cc(=O)oc2cc(OCc3ccc(C(=O)O)cc3)ccc12	none
Cc1nn(-c2ccccn2)c(C)c1Oc1ccccc1O	none
C=CC[C@H](CC(=O)N(CCO)Cc1ccccc1)C(=O)NCCOC(=O)[C@@H](CC=C)Cc1ccc(F)cc1	none (no result: CSC inhib, SKKanGAS inh)
Cc1cc(C)c(N(CC(=O)NCc2ccccc2)C(=O)c2csnn2)c(C)c1	none
Cc1cc(C(=O)CSc2nnc(-c3ccccc3)n2Cc2ccc3c(c2)OCO3)c(C)n1C	none
CCOc1ccc(N=Nc2ccc(O)c3ncccc23)cc1	CSC inhib 103.0, SKKanGAS inh 91.6, Mdm2-MdmX inh 68.0 | Mdm2-MdmX conf 80.8 | FLuc counter inactive
CC(=O)C(C(C)=O)c1c(Cl)c(O)c(O)c2c(C(=O)c3ccccc3)coc12	Beta cell apopt 128, Mdm2-MdmX inh 60 | Mdm2-MdmX conf inactive
CCCCCCc1cc2cc(C(=O)Nc3ccccc3OC)c(=O)oc2cc1O	Mdm2-MdmX inh 95 | Mdm2-MdmX conf inactive
COC(=O)c1ccc2[nH]c3cccc(/C(=C/c4ccccc4)c4ccccc4)c3c2c1	CSC inhib 129, UPR XBP1 act 93, SKKanGAS inh 94, Beta cell apopt 109, Mdm2-MdmX inh 66 | Mdm2-MdmX conf inactive
COc1ccc2oc(C(=O)Nc3ccc(S(=O)(=O)N(C)C4CCN(C)CC4)cc3)c(C)c2c1	Mdm2-MdmX inh 96.4 | Mdm2-MdmX conf 45.6 | FLuc counter 47.0
O=C1CC(c2ccc3c(c2)OCO3)Sc2nc3ccccc3n21 (stereo not drawn)	Mdm2-MdmX inh 54 | Mdm2-MdmX conf 67 | FLuc counter 169
CCN(CC)c1ccc(N)cc1	Beta cell apopt 108.4, Mdm2-MdmX inh 80.1 (no result: SKKanGAS inh) | Mdm2-MdmX conf inactive
COc1cccc(/C=N/NC(=O)N/N=C/c2cccc(OC)c2O)c1O	none
O=C(N/N=C/c1cc(Cl)ccc1O)c1ccccc1Br	SKKanGAS inh inconclusive, Beta cell apopt 110, Mdm2-MdmX inh 54 | Mdm2-MdmX conf 58 | FLuc counter 44
O=C(Nc1ccc2nc(-c3cccs3)[nH]c2c1)c1cccs1	none
CN1CCC2(CC1)Nc1nc(SCc3ccc(Cl)cc3)nn1C1=C2CN(C)CC1	Mdm2-MdmX inh 53 | Mdm2-MdmX conf inactive
COc1ccc(S(N)(=O)=O)cc1C(=O)OCC1CCCCC1	none
C=CCN=c1scc(-c2ccccc2)n1/N=C/c1ccccn1	Mdm2-MdmX inh 79 | Mdm2-MdmX conf 64 | FLuc counter 42
O=C(Cn1cc(C(F)(F)F)cc(Cl)c1=O)Nc1cccc(S(=O)(=O)N2CCCCC2)c1	none (no result: SKKanGAS inh)
Cc1ccc(C2=CC(=O)C[C@H](c3ccc4c(c3)OCO4)C2)cc1	none (no result: SKKanGAS inh)
CC(=O)NC(c1ccc(C(C)C)cc1)c1ccc2cccnc2c1O (stereo not drawn)	CSC inhib 109, Beta cell apopt 90, Mdm2-MdmX inh 81 | Mdm2-MdmX conf 83 | FLuc counter inactive
C[C@H]1C=CC(=O)O[C@H]1c1ccccc1	Mdm2-MdmX inh 50 | Mdm2-MdmX conf inactive
COc1cccc(NC(=O)Nc2nc(-c3ccc(OC)c(OC)c3)cs2)c1	CSC inhib 104, Mdm2-MdmX inh 96 | Mdm2-MdmX conf 98 | FLuc counter 52
O=C(Nc1ccnn1C1CCN(CCCc2ccccc2)CC1)c1ccccc1Cl	none
O=C(CSC1=NS(=O)(=O)c2cc(F)ccc2N1)NCc1ccc(F)cc1	none (no result: Beta cell apopt)

Assay outcomes from PubChem.
